Reference: ChEMBL document CHEMBL1817573, “Synthesis, structure elucidation, determination of the lipophilicity and identification of antitumour activities in vitro of novel 3-(2-furanyl)-8-aryl-7,8-dihydroimidazo[2,1-c][1,2,4]triazin-4(6H)-ones with a low cytotoxicity towards normal human skin fibroblast cells” (Bioorg Med Chem, 2011)

Columns and labels:
[1] = Growth inhibition of human HSF cells at 50 ug/ml after 24 hrs by spectrophotometric analysis; assay type: cell-based; conditions: read-out: GI
In short: (§1)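 Normal primary human skin fibroblasts (HSF), HeLa (ECACC 93021013) and T47D (ECACC 85102201) were each seeded at 10⁴ cells/mL. Compounds were predissolved in DMSO and tested at a single 50 µg/mL (about 0.14–0.18 mM). Cultures were incubated at 37 °C, 5% CO₂, 90% humidity for 24, 48 or 72 h, and percent growth inhibition was read spectrophotometrically.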

T47D [2] = test: Growth inhibition of human T47D cells at 50 ug/ml after 24 hrs by spectrophotometric analysis; assay type: functional; conditions: read-out: GI; in short: as §1
HeLa [3] = test: Growth inhibition of human HeLa cells at 50 ug/ml after 72 hrs by spectrophotometric analysis; assay type: functional; conditions: read-out: GI; in short: as §1
HeLa [4] = test: Growth inhibition of human HeLa cells at 50 ug/ml after 24 hrs by spectrophotometric analysis; assay type: functional; conditions: read-out: GI; in short: as §1
HeLa [5] = test: Antitumor activity against human HeLa cells after 48 hrs by spectrophotometric analysis; assay type: functional, cell-based
In short: (§2)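 Cancer lines were HeLa (ECACC 93021013, cervix epitheloid carcinoma) and T47D (ECACC 85102201, breast carcinoma). Cells were seeded at 10⁴ cells/mL, treated with compounds dissolved in DMSO, and incubated at 37 °C, 5% CO₂, 90% humidity for 24, 48 or 72 h. Read-out was the BrdU assay, and IC50 was calculated from dose–response curves.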

T47D [6] = test: Antitumor activity against human T47D cells after 24 hrs by spectrophotometric analysis; assay type: functional, cell-based; in short: as §2
T47D [7] = test: Growth inhibition of human T47D cells at 50 ug/ml after 48 hrs by spectrophotometric analysis; assay type: functional; conditions: read-out: GI; in short: as §1
HeLa [8] = test: Antitumor activity against human HeLa cells after 24 hrs by spectrophotometric analysis; assay type: functional, cell-based; in short: as §2
[9] = Growth inhibition of human HSF cells at 50 ug/ml after 48 hrs by spectrophotometric analysis; assay type: cell-based; conditions: read-out: GI; in short: as §1
T47D [10] = test: Antitumor activity against human T47D cells after 72 hrs by spectrophotometric analysis; assay type: functional, cell-based; in short: as §2
T47D [11] = test: Antitumor activity against human T47D cells after 48 hrs by spectrophotometric analysis; assay type: functional, cell-based; in short: as §2
HeLa [12] = test: Growth inhibition of human HeLa cells at 50 ug/ml after 48 hrs by spectrophotometric analysis; assay type: functional; conditions: read-out: GI; in short: as §1
HeLa [13] = test: Antitumor activity against human HeLa cells after 72 hrs by spectrophotometric analysis; assay type: functional, cell-based; in short: as §2
T47D [14] = test: Growth inhibition of human T47D cells at 50 ug/ml after 72 hrs by spectrophotometric analysis; assay type: functional; conditions: read-out: GI; in short: as §1
[15] = Lipophilicity, log Kw of the compound in methanol-water mixture by RP-HPLC; assay type: physicochemical
In short: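 Isocratic RP-HPLC on a C18 column (150 × 4.6 mm, 5 µm) at 22 °C, 1 mL/min, DAD detection. Mobile phases were methanol (30–80%), 20% acetate buffer pH 3.5 (0.2 M acetate, pH measured in aqueous solution) and 0.01 M/L octane-1-sulfonic acid sodium salt. log kw was extrapolated with the Snyder–Soczewiński equation.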

[16] = Growth inhibition of human HSF cells at 50 ug/ml after 72 hrs by spectrophotometric analysis; assay type: cell-based; conditions: read-out: GI; in short: as §1

| Structure (SMILES) | inhibition at 24 h, 50 ug/ml [1] [%] | inhibition of growth at 50 µg/mL (T47D [2]) [%] | inhibition of growth at 50 µg/mL (HeLa [3]) [%] | inhibition of growth at 50 µg/mL (HeLa [4]) [%] | IC50 (HeLa [5]) [µM] | IC50 (T47D [6]) [µM] | inhibition of growth at 50 µg/mL (T47D [7]) [%] | IC50 (HeLa [8]) [µM] | inhibition at 48 h, 50 ug/ml [9] [%] | IC50 (T47D [10]) [µM] | IC50 (T47D [11]) [µM] | inhibition of growth at 50 µg/mL (HeLa [12]) [%] | IC50 (HeLa [13]) [µM] | inhibition of growth at 50 µg/mL (T47D [14]) [%] | logKw [15] | inhibition at 72 h, 50 ug/ml [16] [%] |
| --- | --- | --- | --- | --- | --- | --- | --- | --- | --- | --- | --- | --- | --- | --- | --- | --- |
| O=c1c(-c2ccco2)nnc2n1CCN2c1ccccc1 | 50 | 50 | 100 | 50 | 130 | 180 | 85 | 180 | 50 | 100 | 110 | 75 | 100 | 95 | 2.64 | 60 |
| Cc1ccccc1N1CCn2c1nnc(-c1ccco1)c2=O | 0 | 25 | 50 | 25 |  |  | 50 |  | 0 |  |  | 25 |  | 75 | 2.48 | 0 |
| Cc1ccc(N2CCn3c2nnc(-c2ccco2)c3=O)cc1 | 30 | 40 | 80 | 50 |  |  | 60 |  | 50 |  |  | 50 |  | 80 | 3.27 | 50 |
| Cc1cccc(N2CCn3c2nnc(-c2ccco2)c3=O)c1C | 0 | 0 | 90 | 60 |  |  | 15 |  | 0 |  |  | 75 |  | 25 | 3 | 0 |
| COc1ccccc1N1CCn2c1nnc(-c1ccco1)c2=O | 0 | 0 | 80 | 25 |  |  | 30 |  | 0 |  |  | 35 |  | 70 | 2.54 | 5 |
| COc1ccc(N2CCn3c2nnc(-c2ccco2)c3=O)cc1 | 10 | 50 | 95 | 80 |  |  | 70 |  | 50 |  |  | 80 |  | 80 | 2.89 | 60 |
| O=c1c(-c2ccco2)nnc2n1CCN2c1ccccc1Cl | 10 | 5 | 100 | 80 | 110 | > 160 | 15 | 110 | 20 | > 160 | > 160 | 80 | 90 | 25 | 2.78 | 20 |
| O=c1c(-c2ccco2)nnc2n1CCN2c1cccc(Cl)c1 | 25 | 20 | 95 | 80 |  |  | 50 |  | 60 |  |  | 80 |  | 80 | 3.45 | 75 |
| O=c1c(-c2ccco2)nnc2n1CCN2c1ccc(Cl)cc1 | 50 | 0 | 90 | 50 |  |  | 15 |  | 80 |  |  | 75 |  | 15 | 3.45 | 90 |
| O=c1c(-c2ccco2)nnc2n1CCN2c1ccc(Cl)c(Cl)c1 | 0 | 10 | 95 | 50 |  |  | 20 |  | 50 |  |  | 50 |  | 40 | 4.01 | 80 |
| O=c1c(-c2ccco2)nnc2n1CCN2c1c(Cl)cccc1Cl | 10 | 10 | 95 | 80 |  |  | 20 |  | 15 |  |  | 80 |  | 25 | 2.97 | 15 |
